Experimental data reported in publication PMC3677213 (Antiviral research, 2013).
Like-named read-outs stand apart in the source and are kept apart here.

How the values were obtained:
[1] = test system: HIV-1 NL4-3 integrase N155H; assay type: cell-based; conditions: MT-4 cells; IN substitution N155H
[2] = test system: WT HIV-1 NL4-3; assay type: cell-based; conditions: MT-4 cells
[3] = test system: HIV-1 NL4-3 integrase Y143C; assay type: cell-based; conditions: MT-4 cells; IN substitution Y143C
[4] = test system: HIV-1 NL4-3 integrase E92Q/N155H; assay type: cell-based; conditions: MT-4 cells; IN substitutions E92Q/N155H
[5] = test system: HIV-1 NL4-3 integrase T66I; assay type: cell-based; conditions: MT-4 cells; IN substitution T66I
[6] = test system: HIV-2 isolate CDC310319; assay: Antiviral assay in fresh human PBMCs; assay type: cell-based
Summary of the method: (§1)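 Freshly isolated human PBMCs are infected with virus and cultured with test compound. Replication is measured as reverse transcriptase activity in culture supernatants, using a microtiter plate-based RT reaction. EC50 is the concentration giving 50% inhibition, as the mean of three determinations. CC50 is measured in parallel with the tetrazolium dye MTS, and therapeutic index = CC50/EC50.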

[7] = target: UGT1A1 (Homo sapiens, UniProt P22309); assay: UGT substrate activity with cDNA-expressed isozyme; assay type: in vitro ADME; conditions: UGT1A1 (BD Biosciences); HPLC
[8] = target: CYP2D6 (Homo sapiens, UniProt P10635); assay: Cytochrome P-450 isozyme inhibition assay in human liver microsomes; assay type: in vitro ADME
[9] = test system: HIV-1 (Group M) isolate 93UG067, subtype D; assay: Antiviral assay in fresh human PBMCs; assay type: cell-based
[10] = test system: UGT in pooled human liver microsomes (UGT 1A1, 1A4, 1A6, 1A9 and 2B7); assay: UGT substrate activity in pooled human liver microsomes; assay type: in vitro ADME
[11] = test system: HIV-1 (Group M) isolate CDC310342, CRF02-AG; assay: Antiviral assay in fresh human PBMCs; assay type: cell-based
[12] = In vitro human liver microsome stability; assay type: in vitro ADME
[13] = target: CYP2C8 (Homo sapiens, UniProt P10632); assay: Cytochrome P-450 isozyme inhibition assay in human liver microsomes; assay type: in vitro ADME
[14] = target: CYP2C9 (Homo sapiens, UniProt P11712); assay: as above; assay type: in vitro ADME
[15] = target: UGT1A3 (Homo sapiens, UniProt P35503); assay: UGT substrate activity with cDNA-expressed isozyme; assay type: in vitro ADME; conditions: UGT1A3 (BD Biosciences); HPLC
[16] = test system: HIV-1 NL4-3 integrase Q148R; assay type: cell-based; conditions: MT-4 cells; IN substitution Q148R
[17] = test system: HIV-1 (Group M) isolate CMU08, subtype E; assay: Antiviral assay in fresh human PBMCs; assay type: cell-based
[18] = test system: CYP isozymes (3A4, 2D6, 2C8, 2C9, 2C19); assay: Activation of CYP isozymes; assay type: in vitro ADME; conditions: human liver microsomes; CYP 3A4, 2D6, 2C8, 2C9, 2C19
[19] = test system: HIV-1 (Group M) isolate 98IN022, subtype C; assay: Antiviral assay in fresh human PBMCs; assay type: cell-based
[20] = target: UGT1A4 (Homo sapiens, UniProt P22310); assay: UGT inhibition study with trifluoperazine as substrate; assay type: in vitro ADME; conditions: human liver microsomes
Summary of the method: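 Pooled human liver microsomes (0.2 mg/mL protein) were held with alamethicin (0.024 mg/mg protein) in 100 mM potassium phosphate, pH 7.4, with 5 mM MgCl2 at 0 °C for 15 min. Test compound in DMSO (0 to 300 μM) and trifluoperazine substrate were added, with organic solvent <1.6%. Mixtures were preincubated 3 min at 37 °C, then started with UDPGA (final 4 mM) and run 15 min. Acetonitrile stop, centrifugation, HPLC-UV of supernatant.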

[21] = test system: HIV-1 (Group M) isolate 92RW016, subtype A; assay: Antiviral assay in fresh human PBMCs; assay type: cell-based
[22] = test system: HIV-1, HIV-2 and SIV isolates; assay: Antiviral assay in PBMCs, all isolates together; assay type: cell-based; conditions: PBMC, read-out: mean EC50 (± SD), all isolates
[23] = target: CYP3A4 (Homo sapiens, UniProt P08684); assay: Cytochrome P-450 isozyme inhibition assay in human liver microsomes; assay type: in vitro ADME
[24] = test system: HIV-1 (Group M) isolate 91US004, subtype B; assay: Antiviral assay in fresh human PBMCs; assay type: cell-based
[25] = Cytotoxicity in human PBMC cultures; assay type: cell-based; conditions: peripheral blood mononuclear cells (PBMCs)
Summary of the method: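 Freshly isolated human PBMCs are cultured with test compound. Viability is read out with the tetrazolium-based dye MTS, and CC50 is derived from that read-out.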

[26] = target: CYP2C19 (Homo sapiens, UniProt P33261); assay: Cytochrome P-450 isozyme inhibition assay in human liver microsomes; assay type: in vitro ADME
[27] = test system: UGT isozymes; assay: Activation of UGT isozymes in human liver microsomes; assay type: in vitro ADME; conditions: kinetic studies in human liver microsomes
[28] = test system: HIV-1 (Group M) isolate 93BR029, subtype F; assay: Antiviral assay in fresh human PBMCs; assay type: cell-based
[29] = test system: HIV-1 (Group M) isolate G3, subtype G; assay: Antiviral assay in fresh human PBMCs; assay type: cell-based
[30] = test system: SIV isolate MAC251; assay: Antiviral assay in fresh human PBMCs; assay type: cell-based; conditions: PBMC
Summary of the method: as §1

[31] = Human immunodeficiency virus 1, PBMC, in Homo sapiens, read-out: EC50 (± SD)

Chain of UGT1A1 (P22309 26-533): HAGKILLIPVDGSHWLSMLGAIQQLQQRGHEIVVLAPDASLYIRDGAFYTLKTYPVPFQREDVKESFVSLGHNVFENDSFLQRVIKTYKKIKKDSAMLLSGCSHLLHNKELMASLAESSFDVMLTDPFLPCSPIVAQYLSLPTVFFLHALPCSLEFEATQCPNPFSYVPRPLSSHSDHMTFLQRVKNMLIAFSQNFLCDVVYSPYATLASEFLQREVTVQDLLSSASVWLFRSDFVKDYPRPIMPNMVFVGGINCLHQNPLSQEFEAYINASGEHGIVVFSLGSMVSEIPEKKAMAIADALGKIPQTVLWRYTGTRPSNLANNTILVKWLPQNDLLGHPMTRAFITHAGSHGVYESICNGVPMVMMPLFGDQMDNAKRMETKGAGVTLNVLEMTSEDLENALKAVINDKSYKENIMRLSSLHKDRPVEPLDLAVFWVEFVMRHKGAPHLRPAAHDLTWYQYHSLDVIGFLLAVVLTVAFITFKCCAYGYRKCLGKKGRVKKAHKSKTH
Chain of CYP2C9 (P11712 whole entry): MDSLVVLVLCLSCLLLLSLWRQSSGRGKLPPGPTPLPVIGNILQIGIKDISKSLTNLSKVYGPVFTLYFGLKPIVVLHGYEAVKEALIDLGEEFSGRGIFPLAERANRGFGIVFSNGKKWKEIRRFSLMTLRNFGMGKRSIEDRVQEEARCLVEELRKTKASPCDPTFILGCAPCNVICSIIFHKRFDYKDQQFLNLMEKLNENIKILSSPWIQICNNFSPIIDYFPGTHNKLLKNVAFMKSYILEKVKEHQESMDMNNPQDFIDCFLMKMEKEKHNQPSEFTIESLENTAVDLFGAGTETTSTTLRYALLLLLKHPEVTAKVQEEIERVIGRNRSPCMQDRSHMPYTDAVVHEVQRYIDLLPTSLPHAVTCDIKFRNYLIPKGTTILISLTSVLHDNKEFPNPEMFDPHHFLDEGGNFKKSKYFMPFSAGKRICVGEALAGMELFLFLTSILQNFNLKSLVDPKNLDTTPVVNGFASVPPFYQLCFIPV
Chain of UGT1A3 (P35503 29-534): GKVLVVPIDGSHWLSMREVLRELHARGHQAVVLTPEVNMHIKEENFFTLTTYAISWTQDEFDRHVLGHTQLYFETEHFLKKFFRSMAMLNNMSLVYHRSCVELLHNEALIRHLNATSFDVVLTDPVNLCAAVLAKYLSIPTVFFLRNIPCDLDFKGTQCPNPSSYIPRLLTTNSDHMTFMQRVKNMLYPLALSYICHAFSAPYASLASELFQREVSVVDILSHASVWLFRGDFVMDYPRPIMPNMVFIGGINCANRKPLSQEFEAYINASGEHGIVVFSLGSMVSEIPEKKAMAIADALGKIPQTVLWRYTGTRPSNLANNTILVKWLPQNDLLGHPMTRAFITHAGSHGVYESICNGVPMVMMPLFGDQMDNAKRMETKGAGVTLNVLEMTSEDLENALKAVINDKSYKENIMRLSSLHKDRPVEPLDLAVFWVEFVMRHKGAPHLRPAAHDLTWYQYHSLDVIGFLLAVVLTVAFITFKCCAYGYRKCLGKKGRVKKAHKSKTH
Chain of CYP2C19 (P33261 whole entry): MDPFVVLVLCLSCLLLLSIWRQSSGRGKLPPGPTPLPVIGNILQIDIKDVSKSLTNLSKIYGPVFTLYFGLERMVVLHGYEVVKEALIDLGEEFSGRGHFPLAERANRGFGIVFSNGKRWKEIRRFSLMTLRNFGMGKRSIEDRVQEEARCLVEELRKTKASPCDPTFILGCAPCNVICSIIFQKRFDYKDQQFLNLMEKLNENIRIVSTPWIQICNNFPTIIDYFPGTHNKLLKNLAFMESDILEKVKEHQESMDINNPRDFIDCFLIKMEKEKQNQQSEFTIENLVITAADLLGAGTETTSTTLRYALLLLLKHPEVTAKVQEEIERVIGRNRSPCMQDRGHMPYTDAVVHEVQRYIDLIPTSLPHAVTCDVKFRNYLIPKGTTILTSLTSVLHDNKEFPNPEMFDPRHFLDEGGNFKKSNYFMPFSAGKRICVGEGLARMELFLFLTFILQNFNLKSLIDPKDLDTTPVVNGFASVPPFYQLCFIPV
Chain of CYP3A4 (P08684 whole entry): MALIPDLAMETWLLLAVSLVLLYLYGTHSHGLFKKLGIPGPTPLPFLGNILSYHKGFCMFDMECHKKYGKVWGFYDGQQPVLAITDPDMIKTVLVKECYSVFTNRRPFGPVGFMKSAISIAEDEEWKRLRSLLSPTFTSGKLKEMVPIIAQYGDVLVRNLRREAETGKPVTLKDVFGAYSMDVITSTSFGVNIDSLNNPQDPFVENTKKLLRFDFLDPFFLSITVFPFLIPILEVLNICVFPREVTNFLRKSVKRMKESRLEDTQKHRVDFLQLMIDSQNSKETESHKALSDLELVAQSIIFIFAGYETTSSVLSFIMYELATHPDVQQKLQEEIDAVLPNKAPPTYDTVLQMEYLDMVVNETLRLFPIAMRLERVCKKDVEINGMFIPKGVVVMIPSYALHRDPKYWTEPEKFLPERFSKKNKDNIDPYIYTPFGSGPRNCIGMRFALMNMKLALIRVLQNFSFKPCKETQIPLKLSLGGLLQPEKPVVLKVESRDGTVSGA
Chain of CYP2D6 (P10635 whole entry): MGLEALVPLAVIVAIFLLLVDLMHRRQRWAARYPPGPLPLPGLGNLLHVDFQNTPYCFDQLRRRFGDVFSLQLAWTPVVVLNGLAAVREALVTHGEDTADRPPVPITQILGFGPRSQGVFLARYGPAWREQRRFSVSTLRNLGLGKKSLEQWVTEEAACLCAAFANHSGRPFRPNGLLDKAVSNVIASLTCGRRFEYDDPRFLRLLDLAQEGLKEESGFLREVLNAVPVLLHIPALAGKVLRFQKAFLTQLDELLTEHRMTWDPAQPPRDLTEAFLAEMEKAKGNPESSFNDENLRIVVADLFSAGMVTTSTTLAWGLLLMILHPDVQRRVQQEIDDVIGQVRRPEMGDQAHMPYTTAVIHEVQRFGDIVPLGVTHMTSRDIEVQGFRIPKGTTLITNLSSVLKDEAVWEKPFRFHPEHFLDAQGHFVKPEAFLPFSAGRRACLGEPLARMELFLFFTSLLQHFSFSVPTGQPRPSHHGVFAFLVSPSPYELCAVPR
Chain of UGT1A4 (P22310 29-534): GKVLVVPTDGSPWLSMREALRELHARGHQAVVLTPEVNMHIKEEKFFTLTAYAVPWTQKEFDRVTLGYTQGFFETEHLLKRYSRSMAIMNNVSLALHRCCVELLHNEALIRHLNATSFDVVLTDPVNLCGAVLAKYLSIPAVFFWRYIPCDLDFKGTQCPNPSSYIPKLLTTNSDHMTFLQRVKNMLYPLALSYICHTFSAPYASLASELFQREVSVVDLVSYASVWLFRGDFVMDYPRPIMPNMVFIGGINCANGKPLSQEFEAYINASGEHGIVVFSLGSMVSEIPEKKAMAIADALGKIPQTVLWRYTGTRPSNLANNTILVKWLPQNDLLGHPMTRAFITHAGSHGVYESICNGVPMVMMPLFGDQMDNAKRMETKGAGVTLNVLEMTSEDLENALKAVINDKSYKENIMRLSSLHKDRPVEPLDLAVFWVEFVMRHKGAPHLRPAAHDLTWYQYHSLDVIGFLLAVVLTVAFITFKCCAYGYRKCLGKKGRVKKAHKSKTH
Chain of CYP2C8 (P10632 whole entry): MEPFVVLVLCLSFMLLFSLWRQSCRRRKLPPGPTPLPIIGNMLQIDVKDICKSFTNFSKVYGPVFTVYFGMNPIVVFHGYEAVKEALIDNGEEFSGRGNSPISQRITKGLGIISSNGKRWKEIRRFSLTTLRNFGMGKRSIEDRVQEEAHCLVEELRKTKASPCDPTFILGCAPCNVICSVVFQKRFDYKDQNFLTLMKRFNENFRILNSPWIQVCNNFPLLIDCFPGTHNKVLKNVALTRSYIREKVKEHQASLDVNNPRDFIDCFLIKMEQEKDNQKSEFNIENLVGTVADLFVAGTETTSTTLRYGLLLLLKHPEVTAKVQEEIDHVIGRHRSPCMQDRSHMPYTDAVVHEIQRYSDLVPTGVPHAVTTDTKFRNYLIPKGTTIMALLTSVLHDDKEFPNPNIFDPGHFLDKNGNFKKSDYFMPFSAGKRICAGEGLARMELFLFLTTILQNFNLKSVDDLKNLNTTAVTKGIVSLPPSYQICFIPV

## Cc1cn([C@H]2C[C@H](N=[N+]=[N-])[C@@H](CO)O2)c(=O)[nH]c1=O [AZT]
[1]
  EC50 fold change compared to wild-type virus: 3.29
[2]
  EC50 fold change compared to wild-type virus: 1.0
[3]
  EC50 fold change compared to wild-type virus: 1.18
[4]
  EC50 fold change compared to wild-type virus: 3.45
[5]
  EC50 fold change compared to wild-type virus: 1.0

## O=C(C=C(O)c1cc(Cc2c(F)cccc2F)cn(Cc2ccccc2F)c1=O)C(=O)NN1CCCC1=O [Compound 1, 4-(5-(2,6-difluorobenzyl)-1-(2-fluorobenzyl)-2-oxo-1,2-dihydropyridin-3-yl)-4-hydroxy-2-oxo-N-(2-oxopyrrolidin-1-yl)but-3-enamide]
[1]
  EC50 fold change compared to wild-type virus: 8.20
[6]; Human immunodeficiency virus 2, PBMC, in Homo sapiens, read-out: EC50 (± SD)
  EC50: 0.086 µM
[6]; PBMC, HIV-2 isolate CDC310319
  Therapeutic Index (CC50/EC50): 1,119
[2]
  EC50 fold change compared to wild-type virus: 1.0
[7]
  Glucuronide (formed): None^a
[8]
  IC50: > 200 µM
[9]; [31]
  EC50: 0.0485 µM
[9]; PBMC, isolate 93UG067, subtype D
  Therapeutic Index (CC50/EC50): 1,984
[10]
  Glucuronide (formed): None^a
[11]; [31]
  EC50: 0.0334 µM
[11]; PBMC, isolate CDC310342, CRF02-AG
  Therapeutic Index (CC50/EC50): 2,880
[12]; 50 μM, 0.5 mg/mL protein, NADPH, 37 °C
  stability in pooled human liver microsomes: relatively stable
[13]
  IC50: > 200 µM
[14]
  IC50: > 200 µM
[14]; human, liver microsomes, pH 7.4, probe tolbutamide 500 μM
  inhibition at 30 min, 200 μM: 15.5%
[15]
  Glucuronide (formed): None^a
[16]
  EC50 fold change compared to wild-type virus: 18.8
[17]; [31]
  EC50: 0.0524 µM
[17]; PBMC, isolate CMU08, subtype E
  Therapeutic Index (CC50/EC50): 1,836
[18]
  activation of CYP isozymes: not an activator
[19]; [31]
  EC50: 0.0298 µM
[19]; PBMC, isolate 98IN022, subtype C
  Therapeutic Index (CC50/EC50): 3,228
[20]
  inhibition of UGT1A4: not an inhibitor
[21]; [31]
  EC50: 0.0208 µM
[21]; PBMC, isolate 92RW016, subtype A
  Therapeutic Index (CC50/EC50): 4,625
[22]
  EC50: 0.035 µM
[23]
  IC50: > 200 µM
[3]
  EC50 fold change compared to wild-type virus: 1.87
[24]; [31]
  EC50: 0.00689 µM
[24]; PBMC, isolate 91US004, subtype B
  Therapeutic Index (CC50/EC50): 13,962
[25]
  CC50: 96.2 µM
[26]
  IC50: > 200 µM
[4]
  EC50 fold change compared to wild-type virus: 6.13
[5]
  EC50 fold change compared to wild-type virus: 5.20
[27]
  activation of UGT isozymes: no indication of the activation
[28]; [31]
  EC50: 0.0183 µM
[28]; PBMC, isolate 93BR029, subtype F
  Therapeutic Index (CC50/EC50): 5,257
[29]; [31]
  EC50: 0.0349 µM
[29]; PBMC, isolate G3, subtype G
  Therapeutic Index (CC50/EC50): 2,756
[30]; SIV isolate MAC251
  Therapeutic Index (CC50/EC50): 5,037
[30]; Simian immunodeficiency virus, in Homo sapiens, read-out: EC50 (± SD)
  EC50: 0.0191 µM

## COc1cc2c(cc1Cc1cccc(Cl)c1F)c(=O)c(C(=O)O)cn2[C@H](CO)C(C)C [Elvitegravir, elvitegravir]
[1]
  EC50 fold change compared to wild-type virus: 200
[2]
  EC50 fold change compared to wild-type virus: 1.0
[16]
  EC50 fold change compared to wild-type virus: 96.1
[3]
  EC50 fold change compared to wild-type virus: 46.7
[4]
  EC50 fold change compared to wild-type virus: 134
[5]
  EC50 fold change compared to wild-type virus: 5.5

## C[C@]12CC[C@@H]3c4ccc(O)cc4CC[C@H]3[C@@H]1CC[C@@H]2O [Estradiol, reference compound]
[7]
  Glucuronide (formed): Glucuronide
[10]
  Glucuronide (formed): Glucuronides (two)

## Cc1cc(=O)oc2cc(O)ccc12 [Methylumbelliferone, 4-methylumbelliferone]
[10]
  Glucuronide (formed): Glucuronide

## CN1CCN(CCCN2c3ccccc3Sc3ccc(C(F)(F)F)cc32)CC1 [Trifluoperazine]
[10]; pHLM (Xenotech), HPLC
  Glucuronide (formed): N-Glucuronide

## Cc1ncc2n1-c1ccc(Cl)cc1C(c1ccccc1F)=NC2 [midazolam]
[12]; human, microsomes, pH 7.4
  remaining at 1 h: 61.5%
[12]; human, pH 7.4
  Km: 2.52 µM
